Reference: ChEMBL document CHEMBL1165950, “Design and synthesis of new potent anticancer pyrazoles with high FLT3 kinase inhibitory selectivity” (Bioorg Med Chem, 2010)

Experiments:
Assay type in all cases: functional
[1] = tested on: EKVX; experiment: Cytotoxicity against human EKVX cells assessed as cell growth at 10 uM; settings: read-out: Activity
Method in brief: (§1)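 Single-dose NCI-60 screen at 10 µM. Cells were grown in RPMI 1640 with 5% FBS and 2 mM L-glutamine, then treated for 48 h at 37 °C. Protein was measured by SRB staining with absorbance at 515 nm. Percentage growth was recorded, and inhibition percentage was calculated as 100 minus growth percentage.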

[2] = tested on: A549; experiment: Cytotoxicity against human A549 cells assessed as cell growth at 0.01 uM after 48 hrs by sulforhodamine B assay; settings: A549, 48 h, read-out: Activity
Method in brief: (§2)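 NCI-60 five-dose screen. Cells were grown in RPMI 1640 with 5% FBS and 2 mM L-glutamine, plated at 5000–40,000 cells/well and preincubated for 24 h. Time-zero plates were TCA-fixed. DMSO-solubilized drug was added at five concentrations (10-fold or ½-log serial dilutions) for 48 h at 37 °C, 5% CO2. Cells were TCA-fixed, stained with 0.4% SRB and read at 515 nm. Percent growth used time-zero, control and test absorbances.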

[3] = tested on: HL-60(TB); experiment: Growth inhibition of human HL-60(TB) cells after 48 hrs by sulforhodamine B assay; settings: HL-60, 48 h
Method in brief: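 NCI 60-cell SRB screen. Cells in RPMI 1640 with 5% FBS and 2 mM L-glutamine are preincubated 24 h, then exposed to five concentrations (10-fold or 1/2-log dilutions from DMSO stock) for 48 h at 37 °C. Suspension cells are fixed with 80% TCA (final 16%), and A515 is read. IC50 is taken as the concentration where [(Ti−Tz)/(C−Tz)]×100 = 50, i.e. 50% reduction in net protein increase.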

[4] = tested on: OVCAR-8; experiment: Cytotoxicity against human OVCAR8 cells assessed as cell growth at 0.001 uM after 48 hrs by sulforhodamine B assay; settings: OVCAR-8, 48 h, read-out: Activity
[5] = Growth inhibition of human […] cells after 48 hrs by sulforhodamine B assay; settings: for CC50: read-out: LC50 (the source's name)
Method in brief: (§3)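 NCI 60-cell screen, five-dose mode. Cells grown in RPMI 1640 with 5% FBS and 2 mM L-glutamine and plated at 5000-40,000 cells/well according to doubling time. After 24 h preincubation, a Tz plate was TCA-fixed. Five concentrations (10-fold or 1/2 log dilutions) were applied for 48 h at 37 °C. SRB staining read at 515 nm. IC50 taken from [(Ti-Tz)/(C-Tz)]×100 = 50.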

[6] = tested on: UO-31; experiment: Cytotoxicity against human UO31 cells assessed as cell growth at 1 uM after 48 hrs by sulforhodamine B assay; settings: UO-31, 48 h, read-out: Activity
[7] = tested on: HCT-116; experiment: Cytotoxicity against human HCT116 cells assessed as cell growth at 10 uM; settings: read-out: Activity; method in brief: as §1
[8] = tested on: MCF7; experiment: Cytotoxicity against human MCF7 cells assessed as cell growth at 10 uM; settings: read-out: Activity
Method in brief: (§4)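 NCI-60 screen: cells grown in RPMI 1640 with 5% FBS and 2 mM L-glutamine, plated at 5000–40,000 cells/well according to doubling time, and preincubated 24 h at 37 °C, 5% CO2. The single 10 µM dose (DMSO stock) was added, then incubated 48 h. Cells were TCA-fixed and stained with 0.4% SRB, read at 515 nm, and growth % calculated against time-zero and control plates.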

[9] = tested on: DU-145; experiment: Cytotoxicity against human DU145 cells assessed as cell growth at 100 nM after 48 hrs by sulforhodamine B assay; settings: DU-145, 48 h, read-out: Activity
[10] = tested on: UACC-62; experiment: Growth inhibition of human UACC62 cells after 48 hrs by sulforhodamine B assay; settings: UACC-62, 48 h; for CC50: read-out: LC50 (the source's name); method in brief: as §3
[11] = tested on: Malme-3M; experiment: Cytotoxicity against human MALME-3M cells assessed as cell growth at 0.001 uM after 48 hrs by sulforhodamine B assay; settings: read-out: Activity
[12] = tested on: SK-MEL-2; experiment: Cytotoxicity against human SK-MEL-2 cells assessed as cell growth at 1 uM after 48 hrs by sulforhodamine B assay; settings: SK-MEL-2, 48 h, read-out: Activity
[13] = tested on: OVCAR-4; experiment: Growth inhibition of human OVCAR4 cells after 48 hrs by sulforhodamine B assay; settings: OVCAR-4, 48 h; for CC50: read-out: LC50 (the source's name); method in brief: as §3
[14] = tested on: SK-OV-3; experiment: Cytotoxicity against human SKOV3 cells assessed as cell growth at 10 uM; settings: read-out: Activity; method in brief: as §4
[15] = tested on: HOP-62; experiment: Cytotoxicity against human HOP62 cells assessed as cell growth at 0.001 uM after 48 hrs by sulforhodamine B assay; settings: HOP-62, 48 h, read-out: Activity
[16] = tested on: SF-295; experiment: Cytotoxicity against human SF295 cells assessed as cell growth at 10 uM; settings: read-out: Activity; method in brief: as §4
[17] = tested on: IGROV-1; experiment: Cytotoxicity against human IGROV1 cells assessed as cell growth at 0.001 uM after 48 hrs by sulforhodamine B assay; settings: IGROV-1, 48 h, read-out: Activity
[18] = tested on: SN12C; experiment: Growth inhibition of human SN12C cells after 48 hrs by sulforhodamine B assay; method in brief: as §3
[19] = tested on: OVCAR-8; experiment: Cytotoxicity against human OVCAR8 cells assessed as cell growth at 10 uM; settings: read-out: Activity; method in brief: as §4
[20] = tested on: OVCAR-3; experiment: Cytotoxicity against human OVCAR-3 cells assessed as cell growth at 1 uM after 48 hrs by sulforhodamine B assay; settings: OVCAR-3, 48 h, read-out: Activity
[21] = tested on: CAKI-1; experiment: Cytotoxicity against human Caki1 cells assessed as cell growth at 0.001 uM after 48 hrs by sulforhodamine B assay; settings: CAKI-1, 48 h, read-out: Activity
[22] = tested on: NCI-H522; experiment: Cytotoxicity against human NCI-H522 cells assessed as cell growth at 1 uM after 48 hrs by sulforhodamine B assay; settings: NCI-H522, 48 h, read-out: Activity
[23] = tested on: MDA-MB-435; experiment: Cytotoxicity against human MDA-MB-435 cells assessed as cell growth at 0.001 uM after 48 hrs by sulforhodamine B assay; settings: MDA-MB-435, 48 h, read-out: Activity
[24] = tested on: T47D; experiment: Cytotoxicity against human T47D cells assessed as cell growth at 10 uM; settings: read-out: Activity; method in brief: as §4
[25] = tested on: UACC-257; experiment: Cytotoxicity against human UACC257 cells assessed as cell growth at 1 uM after 48 hrs by sulforhodamine B assay; settings: UACC-257, 48 h, read-out: Activity
[26] = tested on: UO-31; experiment: Cytotoxicity against human UO31 cells assessed as cell growth at 0.01 uM after 48 hrs by sulforhodamine B assay; settings: UO-31, 48 h, read-out: Activity
[27] = tested on: NCI/ADR-RES; experiment: Cytotoxicity against human NCI/ADR-RES cells assessed as cell growth at 10 uM after 48 hrs by sulforhodamine B assay; settings: read-out: Activity
[28] = tested on: COLO 205; experiment: Cytotoxicity against human COLO205 cells assessed as cell growth at 0.001 uM after 48 hrs by sulforhodamine B assay; settings: COLO 205, 48 h, read-out: Activity; method in brief: as §2

For `COc1cc(C)cc(-c2nn(CC#N)cc2-c2ccc(-c3cccc(C(C)=O)c3)nc2)c1`, the growth at 10 µM [1] was 51.6%, the growth at 0.01 µM [2] was 87% and the GI50 [3] was 1.78 µM. For the same compound, the LC50 [3] was greater than 100 µM, the TGI [3] was 15.1 µM and the growth at 0.001 µM [4] was 91%. The GI50 [5] was 3.3 µM, the TGI [5] was 18.6 µM and the CC50 [5] was greater than 100 µM. It also gave a growth at 1 µM [6] of 21%, a growth at 10 µM [7] of 10.3% and a growth at 10 µM [8] of 8.74%. For the same compound, the growth at 0.1 µM [9] was 87%, the GI50 [10] was 4.36 µM and the TGI [10] was greater than 100 µM. The CC50 [10] was greater than 100 µM, the growth at 0.001 µM [11] was 97% and the growth at 1 µM [12] was 22%. The GI50 [13] was 3.76 µM, the TGI [13] was greater than 100 µM and the CC50 [13] was greater than 100 µM. The growth at 10 µM [14] was 10.1%, the growth at 0.001 µM [15] was 84% and the growth at 10 µM [16] was 16.9%. For the same compound, the growth at 0.001 µM [17] was 106%, the GI50 [18] was 6.08 µM and the LC50 [18] was greater than 100 µM. For the same compound, the TGI [18] was greater than 100 µM, the growth at 10 µM [19] was 31.4% and the growth at 1 µM [20] was -61%. The growth at 0.001 µM [21] was 101%, the growth at 1 µM [22] was -14% and the growth at 0.001 µM [23] was 101%. For the same compound, the growth at 10 µM [24] was 11.6%, the growth at 1 µM [25] was 34% and the growth at 0.01 µM [26] was 86%. The growth at 10 µM [27] was -14% and the growth at 0.001 µM [28] was 103%.
Compound `COc1cc(C)cc(-c2c(-c3ccnc(-c4ccc(C(C)=O)cc4)c3)cnn2CC#N)c1` has a growth at 10 µM [1] of 98.6%, a growth at 0.01 µM [2] of 84% and a GI50 [3] of 2.26 µM. It also gave an LC50 [3] greater than 100 µM, a TGI [3] of 6.5 µM and a growth at 0.001 µM [4] of 103%. The GI50 [5] was 2.59 µM, the TGI [5] was 9.02 µM and the CC50 [5] was greater than 100 µM. For the same compound, the growth at 1 µM [6] was 11%, the growth at 10 µM [7] was 23.4% and the growth at 10 µM [8] was 21.9%. It also gave a growth at 0.1 µM [9] of 89%, a GI50 [10] of 4.05 µM and a TGI [10] greater than 100 µM. It also gave a CC50 [10] greater than 100 µM, a growth at 0.001 µM [11] of 105% and a growth at 1 µM [12] of 34%. The GI50 [13] was 5.13 µM, the TGI [13] was greater than 100 µM and the CC50 [13] was greater than 100 µM. It also gave a growth at 10 µM [14] of 97.8%, a growth at 0.001 µM [15] of 94% and a growth at 10 µM [16] of 93.2%. The growth at 0.001 µM [17] was 107%, the GI50 [18] was 4.49 µM and the LC50 [18] was greater than 100 µM. It also gave a TGI [18] greater than 100 µM, a growth at 10 µM [19] of 80.1% and a growth at 1 µM [20] of -10%. It also gave a growth at 0.001 µM [21] of 104%, a growth at 1 µM [22] of -14% and a growth at 0.001 µM [23] of 100%. For the same compound, the growth at 10 µM [24] was 45.6%, the growth at 1 µM [25] was 38% and the growth at 0.01 µM [26] was 87%. For the same compound, the growth at 10 µM [27] was 11% and the growth at 0.001 µM [28] was 109%.
`COc1cc(C)cc(-c2c(-c3ccnc(-c4ccc(N(C)C)cc4)c3)cnn2CC#N)c1` gave a growth at 10 µM [1] of 45.8%, a growth at 0.01 µM [2] of 59% and a GI50 [3] of 0.105 µM. For the same compound, the LC50 [3] was greater than 100 µM, the TGI [3] was 0.465 µM and the growth at 0.001 µM [4] was 101%. It also gave a GI50 [5] of 0.266 µM, a TGI [5] of 1.96 µM and a CC50 [5] greater than 100 µM. For the same compound, the growth at 1 µM [6] was 12%, the growth at 10 µM [7] was -32.4% and the growth at 10 µM [8] was 2.45%. The growth at 0.1 µM [9] was -51%, the GI50 [10] was 0.0619 µM and the TGI [10] was greater than 100 µM. For the same compound, the CC50 [10] was greater than 100 µM, the growth at 0.001 µM [11] was 97% and the growth at 1 µM [12] was 11%. It also gave a GI50 [13] of 0.27 µM, a TGI [13] greater than 100 µM and a CC50 [13] greater than 100 µM. It also gave a growth at 10 µM [14] of -3.63%, a growth at 0.001 µM [15] of 99% and a growth at 10 µM [16] of 4.06%. For the same compound, the growth at 0.001 µM [17] was 95%, the GI50 [18] was 0.398 µM and the LC50 [18] was greater than 100 µM. The TGI [18] was greater than 100 µM, the growth at 10 µM [19] was 25.4% and the growth at 1 µM [20] was 3%. It also gave a growth at 0.001 µM [21] of 124%, a growth at 1 µM [22] of -53% and a growth at 0.001 µM [23] of 88%. For the same compound, the growth at 10 µM [24] was 46.5%, the growth at 1 µM [25] was 29% and the growth at 0.01 µM [26] was 63%. The growth at 10 µM [27] was 3% and the growth at 0.001 µM [28] was 98%.
